The values that follow come from publication PMC7105014 (Journal of Functional Foods, 2011).

The target of one test is HCV NS3/4A protease (Hepatitis C virus genotype 1a, UniProt P27958). The experiment in a line: HCV NS3/4A protease inhibition. It is filed as biochemical. In short, it runs like this:
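Test compound in DMSO was mixed with HCV NS3/4A protease solution (0.5 μg/ml; SensoLyte 520 kit). The reaction was started with substrate diluted 100× from a DMSO stock. After 30 min at room temperature, fluorescence was read (ex 485/em 535 nm) and corrected with a substrate blank. % inhibition was taken against a compound-free control. IC50 came from concentration–inhibition curves, with embelin as reference inhibitor.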

Another test deals with α-glucosidase. Particulars: read-out: IC50 against α-glucosidase; ref Hakamata et al., 2006; cited from earlier work.

HCV NS3/4A protease, sequence (P27958 1027-1657 limits assumed): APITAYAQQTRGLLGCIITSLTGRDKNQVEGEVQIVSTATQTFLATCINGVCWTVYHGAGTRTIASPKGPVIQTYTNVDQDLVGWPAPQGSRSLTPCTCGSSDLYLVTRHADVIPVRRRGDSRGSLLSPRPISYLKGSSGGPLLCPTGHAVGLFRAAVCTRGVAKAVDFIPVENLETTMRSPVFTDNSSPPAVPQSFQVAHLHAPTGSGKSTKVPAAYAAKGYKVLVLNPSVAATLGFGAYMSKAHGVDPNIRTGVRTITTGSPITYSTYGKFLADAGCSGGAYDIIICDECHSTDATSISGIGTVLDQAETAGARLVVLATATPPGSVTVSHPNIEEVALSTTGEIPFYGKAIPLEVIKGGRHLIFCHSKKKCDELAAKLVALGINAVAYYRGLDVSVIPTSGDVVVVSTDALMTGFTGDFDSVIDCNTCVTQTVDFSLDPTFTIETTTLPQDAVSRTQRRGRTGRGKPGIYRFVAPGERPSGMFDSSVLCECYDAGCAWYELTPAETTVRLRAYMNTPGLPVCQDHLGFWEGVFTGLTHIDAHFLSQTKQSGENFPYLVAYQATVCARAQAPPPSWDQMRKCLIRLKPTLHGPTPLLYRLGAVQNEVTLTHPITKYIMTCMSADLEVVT
HCV NS3/4A protease, sequence (P27958 1658-1711 partner limits assumed): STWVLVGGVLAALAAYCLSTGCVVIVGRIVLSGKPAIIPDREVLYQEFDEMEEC

For `CCCCCCCCCCCC1=C(O)C(=O)C=C(O)C1=O` [Embelin, embelin], half-maximal inhibition at HCV NS3/4A protease (IC50) required 10.2 µM.

On to `Oc1cc(O)c2c(c1)O[C@H](c1ccc(O)c(O)c1)[C@@H](O)C2` [(+)-catechin], for which, at α-glucosidase, the IC50 (commonly the concentration at which inhibition is half-maximal) was > 500 µM.
